Measurements: ChEMBL document CHEMBL1147076, “Antitumor activity of MLN8054, an orally active small-molecule inhibitor of Aurora A kinase” (Proc Natl Acad Sci U S A, 2007)
The source made the active and inactive calls. The calls are words filed in the database; no cut-off is given here.

Legend:
[1] = system: Mitogen-activated protein kinase 14 (Homo sapiens), Q16539 [T106M]; assay: Activity of human SAPK2a T106M mutant kinase at 1 uM
In short: (§1)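 Single-concentration screen across a 226-kinase panel run by an outside provider; test compound at 1 μM with 10 μM ATP in every assay. Other conditions not detailed.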

[2] = target: Casein kinase I homolog 1 (Saccharomyces cerevisiae S288c) (UniProt P23291); assay: Activity of Saccharomyces cerevisiae CK1 kinase at 1 uM
PC-3 [3] = assay: Cell cycle arrest in human PC3 cells by accumulation at G2/M phase at 1 uM after 48 hrs by flow cytometry relative to control; type: functional
In short: (§2)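 DNA content profiles by flow cytometry of PC-3 prostate tumor cells exposed to drug diluted in DMSO for 24 or 48 h. Phase distribution was compared with DMSO-treated control cells.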

[4] = target: Rho-associated protein kinase 1 (Homo sapiens) (UniProt Q13464); assay: Activity of human ROCK1 kinase at 1 uM
Chain of Rho-associated protein kinase 1 (Homo sapiens) (Q13464 2-1354 limits assumed): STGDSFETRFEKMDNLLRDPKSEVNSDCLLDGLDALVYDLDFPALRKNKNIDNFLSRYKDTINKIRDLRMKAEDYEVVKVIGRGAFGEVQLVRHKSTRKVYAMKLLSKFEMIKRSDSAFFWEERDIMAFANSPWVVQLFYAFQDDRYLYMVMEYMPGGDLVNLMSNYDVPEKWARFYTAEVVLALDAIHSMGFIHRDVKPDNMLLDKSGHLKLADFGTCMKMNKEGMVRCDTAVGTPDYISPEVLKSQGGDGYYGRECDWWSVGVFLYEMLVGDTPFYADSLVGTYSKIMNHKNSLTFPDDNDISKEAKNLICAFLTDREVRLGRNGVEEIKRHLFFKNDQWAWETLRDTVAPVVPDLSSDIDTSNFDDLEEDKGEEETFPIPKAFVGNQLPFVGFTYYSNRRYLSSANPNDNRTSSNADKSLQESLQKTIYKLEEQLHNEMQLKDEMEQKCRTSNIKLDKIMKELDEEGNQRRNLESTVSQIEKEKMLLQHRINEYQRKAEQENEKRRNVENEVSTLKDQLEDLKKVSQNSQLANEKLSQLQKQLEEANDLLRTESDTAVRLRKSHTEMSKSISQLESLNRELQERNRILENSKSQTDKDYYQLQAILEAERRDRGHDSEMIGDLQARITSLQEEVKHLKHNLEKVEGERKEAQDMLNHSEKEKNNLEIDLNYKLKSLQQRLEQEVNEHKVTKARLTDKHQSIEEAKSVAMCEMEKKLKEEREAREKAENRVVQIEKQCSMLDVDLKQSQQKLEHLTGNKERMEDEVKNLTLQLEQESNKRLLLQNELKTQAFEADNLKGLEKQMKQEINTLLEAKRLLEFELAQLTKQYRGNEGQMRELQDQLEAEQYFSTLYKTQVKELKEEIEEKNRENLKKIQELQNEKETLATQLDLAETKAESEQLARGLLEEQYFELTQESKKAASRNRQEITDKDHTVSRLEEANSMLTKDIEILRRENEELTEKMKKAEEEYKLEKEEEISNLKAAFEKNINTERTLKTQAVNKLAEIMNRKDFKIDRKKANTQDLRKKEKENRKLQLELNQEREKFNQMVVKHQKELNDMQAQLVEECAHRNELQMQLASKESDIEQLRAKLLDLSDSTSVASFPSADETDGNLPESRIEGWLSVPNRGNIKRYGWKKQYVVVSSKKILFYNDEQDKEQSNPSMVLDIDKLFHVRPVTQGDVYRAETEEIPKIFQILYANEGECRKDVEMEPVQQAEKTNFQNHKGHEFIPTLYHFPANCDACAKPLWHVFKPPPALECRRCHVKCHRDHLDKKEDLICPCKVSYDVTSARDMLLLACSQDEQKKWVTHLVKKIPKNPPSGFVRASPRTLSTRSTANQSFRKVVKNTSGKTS
In short: (§3)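 Single-point screen in a 226-kinase panel run by an outside service. Test compound at 1 μM with ATP at 10 μM in every assay. Other assay conditions are not given.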

Mus musculus = assay: Toxicity in human PC3 cells xenografted into athymic nude NCR nu/nu mouse assessed as decrease in body weight at 30 mg/kg, BID after 21 days; type: organism-based, PC-3; parameters: dose 30 mg/kg; scale not given: the % may be the effect or the level left; settings: in vivo, 504 h
In short: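 Male athymic nude NCR nu/nu mice were given PC-3 cells (2 × 10^6) s.c. in the right flank. Drug in 10% hydroxypropyl-β-cyclodextrin/5% sodium bicarbonate was given orally twice daily for 21 days. Average loss of initial body weight was recorded on day 21 of treatment.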

[5] = target: Serine/threonine-protein kinase D1 (Homo sapiens) (UniProt Q15139); assay: Activity of human PKCmu kinase at 1 uM
In short: (§4)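 Single-point kinase profiling: each kinase in a 226-kinase panel tested with compound at 1 μM and ATP at 10 μM in every assay, run by an external screening service.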

[6] = target: Mitogen-activated protein kinase kinase kinase 5 (Homo sapiens) (UniProt Q99683); assay: Activity of human ASK1 kinase at 1 uM
PC-3 [7] = assay: Cell cycle arrest in human PC3 cells by accumulation at >4N phase at 4 uM after 24 hrs by flow cytometry relative to control; type: functional
[8] = target: BDNF/NT-3 growth factors receptor (Homo sapiens) (UniProt Q16620); assay: Activity of human TrkB kinase at 1 uM; in short: as §1
Chain of BDNF/NT-3 growth factors receptor (Homo sapiens) (Q16620 32-822 limits assumed): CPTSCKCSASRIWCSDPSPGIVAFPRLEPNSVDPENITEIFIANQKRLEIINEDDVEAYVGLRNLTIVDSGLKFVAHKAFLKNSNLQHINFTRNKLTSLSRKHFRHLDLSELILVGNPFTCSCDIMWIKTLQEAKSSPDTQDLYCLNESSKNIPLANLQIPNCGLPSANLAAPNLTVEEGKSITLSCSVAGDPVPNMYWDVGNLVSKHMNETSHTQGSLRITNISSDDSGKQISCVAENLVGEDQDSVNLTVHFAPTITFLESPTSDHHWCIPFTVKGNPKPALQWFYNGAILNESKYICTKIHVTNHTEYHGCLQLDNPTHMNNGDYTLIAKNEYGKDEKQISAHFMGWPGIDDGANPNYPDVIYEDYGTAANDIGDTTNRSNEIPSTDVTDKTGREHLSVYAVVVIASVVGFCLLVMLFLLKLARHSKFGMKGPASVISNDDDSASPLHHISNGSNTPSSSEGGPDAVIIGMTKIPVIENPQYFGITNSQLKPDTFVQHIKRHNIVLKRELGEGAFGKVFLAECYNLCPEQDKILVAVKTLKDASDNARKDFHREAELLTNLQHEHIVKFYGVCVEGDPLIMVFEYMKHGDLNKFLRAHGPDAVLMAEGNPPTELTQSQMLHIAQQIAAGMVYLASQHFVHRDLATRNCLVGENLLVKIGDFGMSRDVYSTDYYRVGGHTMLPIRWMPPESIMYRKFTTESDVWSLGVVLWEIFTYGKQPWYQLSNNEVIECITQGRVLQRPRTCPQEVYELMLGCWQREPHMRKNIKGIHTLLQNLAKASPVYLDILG

PC-3 [9] = assay: Induction of apoptosis in human PC3 cells assessed as PARP cleavage at 1 uM after 48 hrs by Western blot method; type: functional, cell-based
[10] = target: Hepatocyte growth factor receptor (Homo sapiens) (UniProt P08581); assay: Activity of human Met kinase at 1 uM; in short: as §4
Chain of Hepatocyte growth factor receptor (Homo sapiens) (P08581 whole entry): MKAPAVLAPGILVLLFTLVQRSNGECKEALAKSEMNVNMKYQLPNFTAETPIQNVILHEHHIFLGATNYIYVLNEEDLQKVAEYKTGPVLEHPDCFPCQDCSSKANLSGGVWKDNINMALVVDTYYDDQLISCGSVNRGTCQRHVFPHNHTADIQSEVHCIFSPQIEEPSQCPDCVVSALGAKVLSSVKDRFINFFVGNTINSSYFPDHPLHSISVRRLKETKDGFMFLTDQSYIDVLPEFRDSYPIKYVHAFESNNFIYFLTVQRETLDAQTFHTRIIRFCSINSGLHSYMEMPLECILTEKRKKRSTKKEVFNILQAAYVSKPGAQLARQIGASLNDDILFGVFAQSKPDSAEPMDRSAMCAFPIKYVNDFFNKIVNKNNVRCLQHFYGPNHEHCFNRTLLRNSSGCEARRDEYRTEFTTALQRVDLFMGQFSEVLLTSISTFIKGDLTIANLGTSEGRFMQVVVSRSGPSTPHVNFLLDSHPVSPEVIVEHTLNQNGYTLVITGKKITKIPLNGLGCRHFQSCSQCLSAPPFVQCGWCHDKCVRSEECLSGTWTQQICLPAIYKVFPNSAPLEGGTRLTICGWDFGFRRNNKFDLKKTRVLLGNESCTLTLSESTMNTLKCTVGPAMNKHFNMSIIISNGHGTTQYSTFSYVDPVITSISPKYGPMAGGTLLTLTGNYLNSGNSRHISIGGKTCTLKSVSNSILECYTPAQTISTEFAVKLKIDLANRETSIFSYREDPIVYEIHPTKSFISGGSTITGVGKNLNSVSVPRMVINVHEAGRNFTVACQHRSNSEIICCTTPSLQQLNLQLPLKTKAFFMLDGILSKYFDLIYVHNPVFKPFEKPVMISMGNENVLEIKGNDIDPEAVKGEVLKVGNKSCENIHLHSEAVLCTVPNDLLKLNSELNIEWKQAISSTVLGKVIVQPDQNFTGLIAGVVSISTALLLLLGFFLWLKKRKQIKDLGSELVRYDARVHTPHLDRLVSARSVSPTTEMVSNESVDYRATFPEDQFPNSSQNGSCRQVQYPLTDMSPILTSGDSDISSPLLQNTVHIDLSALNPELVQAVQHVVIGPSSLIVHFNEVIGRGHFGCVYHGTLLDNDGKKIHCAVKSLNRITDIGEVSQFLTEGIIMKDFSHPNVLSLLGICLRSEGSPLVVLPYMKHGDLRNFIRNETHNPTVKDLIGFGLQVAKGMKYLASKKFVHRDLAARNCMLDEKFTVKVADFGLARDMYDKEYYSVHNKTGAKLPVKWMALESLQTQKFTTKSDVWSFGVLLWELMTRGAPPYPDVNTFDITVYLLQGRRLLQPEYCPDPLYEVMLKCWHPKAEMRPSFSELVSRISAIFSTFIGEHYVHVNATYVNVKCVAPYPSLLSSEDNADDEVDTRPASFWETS

[11] = target: Rho-associated protein kinase 2 (Rattus norvegicus) (UniProt Q62868); assay: Activity of rat ROCK2 kinase at 1 uM; in short: as §3
[12] = target: Tyrosine-protein kinase JAK2 (Homo sapiens) (UniProt O60674); assay: Activity of human JAK2 kinase at 1 uM
[13] = target: Interleukin-1 receptor-associated kinase 4 (Homo sapiens) (UniProt Q9NWZ3); assay: Activity of human IRAK4 kinase at 1 uM
Chain of Interleukin-1 receptor-associated kinase 4 (Homo sapiens) (Q9NWZ3 whole entry): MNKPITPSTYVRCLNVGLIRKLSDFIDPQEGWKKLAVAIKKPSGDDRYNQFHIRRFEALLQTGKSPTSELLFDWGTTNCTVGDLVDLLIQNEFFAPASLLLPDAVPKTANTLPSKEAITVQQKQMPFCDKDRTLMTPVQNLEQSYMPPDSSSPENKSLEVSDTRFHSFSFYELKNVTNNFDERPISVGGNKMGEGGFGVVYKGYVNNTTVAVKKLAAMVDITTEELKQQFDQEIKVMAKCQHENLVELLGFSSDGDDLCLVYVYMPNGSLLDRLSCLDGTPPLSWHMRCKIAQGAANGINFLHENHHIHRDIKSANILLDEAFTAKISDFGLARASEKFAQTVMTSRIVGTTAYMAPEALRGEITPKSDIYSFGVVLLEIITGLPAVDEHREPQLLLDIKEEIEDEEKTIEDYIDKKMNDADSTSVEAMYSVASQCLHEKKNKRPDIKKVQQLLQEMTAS

[14] = target: Interleukin-1 receptor-associated kinase 1 (Homo sapiens) (UniProt P51617); assay: Activity of human IRAK1 kinase at 1 uM
Chain of Interleukin-1 receptor-associated kinase 1 (Homo sapiens) (P51617 whole entry, looked up): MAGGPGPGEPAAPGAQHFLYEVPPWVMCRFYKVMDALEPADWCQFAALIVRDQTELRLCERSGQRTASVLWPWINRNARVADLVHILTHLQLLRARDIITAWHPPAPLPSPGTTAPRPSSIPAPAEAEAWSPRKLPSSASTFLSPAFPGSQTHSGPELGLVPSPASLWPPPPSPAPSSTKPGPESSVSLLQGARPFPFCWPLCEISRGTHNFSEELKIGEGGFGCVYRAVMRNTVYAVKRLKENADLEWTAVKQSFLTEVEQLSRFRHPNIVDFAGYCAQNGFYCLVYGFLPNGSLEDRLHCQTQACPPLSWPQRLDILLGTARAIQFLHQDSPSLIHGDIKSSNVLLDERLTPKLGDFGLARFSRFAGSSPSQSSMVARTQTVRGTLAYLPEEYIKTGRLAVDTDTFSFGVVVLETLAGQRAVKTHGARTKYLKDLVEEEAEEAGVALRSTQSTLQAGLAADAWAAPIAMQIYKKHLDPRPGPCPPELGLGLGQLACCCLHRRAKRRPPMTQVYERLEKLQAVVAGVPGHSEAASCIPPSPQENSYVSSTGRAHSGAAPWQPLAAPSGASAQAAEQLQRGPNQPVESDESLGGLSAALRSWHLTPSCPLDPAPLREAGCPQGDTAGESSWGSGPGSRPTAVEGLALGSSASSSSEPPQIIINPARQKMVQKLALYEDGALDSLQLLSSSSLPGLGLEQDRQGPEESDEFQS

[15] = target: Tyrosine-protein kinase Blk (Mus musculus) (UniProt P16277); assay: Activity of mouse Blk kinase at 1 uM; in short: as §1
[16] = target: Eukaryotic elongation factor 2 kinase (Homo sapiens) (UniProt O00418); assay: Activity of human eEF-2K kinase at 1 uM; in short: as §1
PC-3 [17] = assay: Induction of apoptosis in human PC3 cells assessed as PARP cleavage at 4 uM after 48 hrs by Western blot method; type: functional, cell-based
[18] = target: Ephrin type-A receptor 5 (Homo sapiens) (UniProt P54756); assay: Activity of human EphA5 kinase at 1 uM; in short: as §4
[19] = target: Mitogen-activated protein kinase 13 (Homo sapiens) (UniProt O15264); assay: Activity of human SAPK4 kinase at 1 uM; in short: as §3
PC-3 [20] = assay: Cell cycle arrest in human PC3 cells by accumulation at G1 phase at 4 uM after 24 hrs by flow cytometry relative to control; type: functional; in short: as §2
[21] = target: Death-associated protein kinase 2 (Homo sapiens) (UniProt Q9UIK4); assay: Activity of human DAPK2 kinase at 1 uM; in short: as §4
Chain of Death-associated protein kinase 2 (Homo sapiens) (Q9UIK4 whole entry, looked up): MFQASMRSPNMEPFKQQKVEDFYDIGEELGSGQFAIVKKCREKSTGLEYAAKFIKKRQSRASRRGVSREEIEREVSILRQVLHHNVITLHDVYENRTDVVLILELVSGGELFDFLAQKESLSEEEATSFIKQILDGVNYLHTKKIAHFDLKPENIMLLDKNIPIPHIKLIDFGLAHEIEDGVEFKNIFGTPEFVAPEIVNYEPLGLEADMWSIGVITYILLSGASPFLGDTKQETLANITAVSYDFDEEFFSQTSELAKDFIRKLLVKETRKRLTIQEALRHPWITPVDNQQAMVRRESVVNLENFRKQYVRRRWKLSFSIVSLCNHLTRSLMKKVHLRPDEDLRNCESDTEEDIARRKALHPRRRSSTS

- Activity [1]: 130%
- Activity [2]: 115%
- Activity [4]: 120%
- Activity [5]: 112%
- Activity [6]: 120%
- Activity [8]: 112%
- Activity [10]: 140%
- Activity [11]: 92%
- Activity [12]: 92%
- Activity [13]: 97%
- Activity [14]: 110%
- Activity [15]: 53%
- Activity [16]: 123%
- Activity [18]: 80%
- Activity [19]: 87%
SMILES: O=C(O)c1ccc(Nc2ncc3c(n2)-c2ccc(Cl)cc2C(c2c(F)cccc2F)=NC3)cc1 [MLN-8054]
- Activity (PC-3 [3]): 59.8%
- Activity (Mus musculus): 5.4%
- Activity (PC-3 [7]): 5%
- Activity (PC-3 [9]): Active
- Activity (PC-3 [17]): Active
- Activity (PC-3 [20]): 23%
- Activity [21]: 103%
